What was measured:
[1] = Biodistribution in left ventricle of Sprague-Dawley rat at 50 to 350 uCi, iv; type: ADME, organism-based, Heart left ventricle; settings: in vivo
[2] = test system: Lung; test: Biodistribution in lung of Sprague-Dawley rat at 50 to 350 uCi, iv; type: ADME, organism-based; settings: in vivo
[3] = test system: Liver; test: Biodistribution in liver of Sprague-Dawley rat at 50 to 350 uCi, iv; type: ADME, organism-based; settings: in vivo
[4] = test system: Spleen; test: Biodistribution in spleen of Sprague-Dawley rat at 50 to 350 uCi, iv; type: ADME, organism-based; settings: in vivo
[5] = test system: Muscle tissue; test: Biodistribution in muscle of Sprague-Dawley rat at 50 to 350 uCi, iv; type: ADME, organism-based; settings: in vivo
[6] = test system: Adrenal medulla; test: Biodistribution in adrenal medulla of Sprague-Dawley rat at 50 to 350 uCi, iv; type: ADME, organism-based; settings: in vivo
[7] = test system: Blood; test: Biodistribution in blood of Sprague-Dawley rat at 50 to 350 uCi, iv; type: ADME, organism-based; settings: in vivo
[8] = test system: Heart; test: Neuronal drug uptake rate in isolated Sprague-Dawley rat heart; type: ADME, tissue-based
Summary of the method: (§1)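 Isolated working rat heart perfused with Krebs-Henseleit bicarbonate buffer plus 5 mM glucose, gassed 95% O₂/5% CO₂, with 54 μM corticosterone to block uptake-2. After 30 min stabilization, 10 min constant infusion of ¹¹C tracer (2.0-12.0 μCi/mL perfusate), then 120 min washout. Whole-heart activity read by coincidence CsF detectors and converted to apparent distribution volume. K_up (mL/min/g wet) taken as the linear slope of the 1-4 min infusion data. Clearance half-time (hr) from multi-exponential fit of the washout phase.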

[9] = Drug clearance rate in isolated Sprague-Dawley rat heart; type: ADME, tissue-based; summary of the method: as §1
[10] = test system: Rhesus monkey; test: Ratio of drug level in heart to liver in macaque rhesus monkey at 4.9 mCi, iv; type: ADME, organism-based, Macaca mulatta; settings: in vivo
[11] = test system: PC-12; test: Drug uptake in heart of rat PC12 cells xenografted BALB/c nu/nu mouse at 0.34 mCi at 60 mins; settings: in vivo, 1 h
[12] = test system: PC-12; test: Drug uptake in tumor of rat PC12 cells xenografted BALB/c nu/nu mouse at 0.34 mCi within 10 mins; settings: in vivo
[13] = Ratio of drug level in heart to blood in macaque rhesus monkey at 4.8 mCi, iv; type: ADME, organism-based, Macaca mulatta
[14] = test system: Rhesus monkey; test: Ratio of drug level in heart to liver in macaque rhesus monkey at 4.8 mCi, iv; type: ADME, organism-based, Macaca mulatta; settings: in vivo
[15] = Ratio of drug level in heart to blood in macaque rhesus monkey at 5.4 mCi, iv; type: ADME, organism-based, Macaca mulatta
Summary of the method: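 Rhesus monkey PET: 5.4 mCi of the [¹¹C] tracer, given as an intravenous bolus via catheter to a 5.3 kg animal. Images were reconstructed by OSEM/3D-MAP, and tissue ratios were taken from the dynamic myocardial kinetics.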

Compound	Drug uptake [1] [% ID/g]	Drug uptake [2] [% ID/g]	Drug uptake [3] [% ID/g]	Drug uptake [4] [% ID/g]	Drug uptake [5] [% ID/g]	Drug uptake [6] [% ID/g]	Drug uptake [7] [% ID/g]	Kup [8] [mL/min/g]	half-life [9] [h]	Ratio [10]	Drug uptake [11] [% ID/g]	Drug uptake [12] [% ID/g]	Kp [13]	Ratio [14]	Kp [15]
[11CH3]NC[C@H](O)c1ccc(O)c(O)c1 [[11C]EPINEPHRINE]	2.14	0.39	1.95	0.64	0.22	0.61	0.13								
N=[11C](N)NCCc1cc(O)ccc1F	1.01	0.34	0.92	0.43	0.06	0.46	0.07	0.49	> 20						
N=[11C](N)NCCc1ccccc1F								1.76	2.3						
N=[11C](N)NCC(O)c1cccc(O)c1 (centres undefined)	1.17	0.75	2.71	0.63	0.07	0.36	0.14	0.3	> 152	0.6					
N=[11C](N)NCCc1cccc(I)c1								1.1	2.4						
N=[11C](N)NC[C@H](O)c1ccccc1	1.91	0.86	3.91	0.88	0.1	0.53	0.09	0.42	22						
N=[11C](N)NCCc1cccc(O)c1	2.28	0.74	0.89	0.63	0.07	0.88	0.07	1.96	> 102				4.7	4.4	
C[C@H](N[11CH3])[C@H](O)c1cccc(O)c1		0.4			0.17		0.08								4.5

The next lines start with results.

Drug uptake [1] [% ID/g]	Drug uptake [2] [% ID/g]	Drug uptake [3] [% ID/g]	Drug uptake [4] [% ID/g]	Drug uptake [5] [% ID/g]	Drug uptake [6] [% ID/g]	Drug uptake [7] [% ID/g]	Kup [8] [mL/min/g]	half-life [9] [h]	Ratio [10]	Drug uptake [11] [% ID/g]	Drug uptake [12] [% ID/g]	Kp [13]	Ratio [14]	Compound	Kp [15]
							0.56	1.9						N=[11C](N)NCCc1ccc(I)cc1	
							0.24	1.9						N=[11C](N)NCCc1cccc(F)c1	
3.3	0.68	0.84	0.97	0.14	1.17	0.16	1.64	> 45		17	29			N=[11C](N)NCCc1ccc(O)cc1	
1.77	0.56	1.22	0.52	0.07	0.56	0.08	0.72	> 73						N=[11C](N)NCCc1ccc(F)c(O)c1	
							0.63	4.4						N=[11C](N)NCCc1ccc(F)cc1	
							0.73	2.3						COc1ccc(CCN[11C](=N)N)cc1	
							1.56	3.3						N=[11C](N)NCCc1ccccc1 [[11C]PHENETHYLGUANIDINE]	

Source: ChEMBL document CHEMBL1147152, “Radiolabeled phenethylguanidines: novel imaging agents for cardiac sympathetic neurons and adrenergic tumors” (J Med Chem, 2007)
